Results on 34 compounds are retold here after PMC4684727 (Antiviral research, 2015).

Usually Solubility stands for the concentration that dissolves in the medium under given conditions. Low readings indicate a poorly soluble substance, high ones a readily soluble substance. Broadly, the pEC50 is the EC50 on a negative log10 scale, so that one unit is a factor of ten. A higher pEC50 goes with a low EC50.

SMILES strings stand for the structures. pEC50: −log10 of the molar value. Values after ≈ are worked out from the molar mass of the structure shown. Where only a bound is given, the exact number is not on record here.

Data set [1] has as its system D1 dopamine receptor. Conditions: ref AID: 504660; cited from earlier work.
Data set [2] concerns human M1 muscarinic receptor. Conditions: ref AID: 624040; cited from earlier work.
Data set [3] deals with human tyrosyl-DNA phosphodiesterase 1. Conditions: cited from earlier work; for inhibitory activity of human tyrosyl-DNA phosphodiesterase 1: ref AID 686978.
The subject of data set [4] is DNA polymerase ETA. Conditions: ref AID 588591; cited from earlier work.
Data set [5] concerns assembly of the perinucleolar compartement. Particulars: ref AID 2427; cited from earlier work.
Data set [6] concerns 5′UTR stem-loop driven prion protein mRNA translation in H4 neuroglioblastoma cells. Conditions: D4 and its derivatives, ref AID: 1814; cited from earlier work.
Data set [7] relates to posterior segregation family member (pos-1) binding to mex-3-RNA. Particulars: ref PubChem AID: 1964; cited from earlier work.
Data set [8] has as its system miRNAs. Conditions: D4 and its derivatives; ref AID: 2289; cited from earlier work.
The subject of data set [9] is HIV. Particulars: ref AID:651610; cited from earlier work.
Data set [10] relates to respiratory syncytial virus (RSV). Particulars: ref AID: 2410; cited from earlier work.
The subject of data set [11] is ELG1-dependent DNA repair. Particulars: PubChem / in-house qHTS cross-activity, AID not given; cited from earlier work. (In general: In qHTS, concentration-response curves come from the screen itself.)
Data set [12] has as its system HCV-WT (wild-type HCVcc) in Huh7.5.1 cells. The data set is described as follows: 2-part HCV-WT infection assay with HCV core immunofluorescence staining. It counts as cell-based, Hepatitis C virus. Conditions: for higher potency at part-2 compared to part-1: HCV-WT 2-part infection assay. In outline: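 Huh7.5.1 cells (3,000/well) were infected with wild-type J6/JFH1 HCVcc at 0.05 moi, with test compound added at infection in 1:3 serial dilutions from 30 μM (part 1). After 48 h, the media were moved onto fresh Huh7.5.1 cells (part 2) and infected for 48 h. Cells were stained with anti-core 6G7 mAb, an Alexa Fluor 488 secondary and Hoechst, then imaged. Core-positive cell percentages were normalized to DMSO and plotted as concentration-response curves.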

Data set [13] deals with HCVsc. Briefly: HCV single-cycle infection assay. It counts as cell-based, Hepatitis C virus. Particulars: significant = more than 50% decrease. Summed up: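 Single-round defective HCV particles were made by replicon trans-packaging. These particles infect and replicate but cannot assemble new virions. Luciferase signal was read 48 h after compound treatment, with cyclosporin A as positive control.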

Data set [14] relates to HCVpp-1a. It counts as cell-based, Hepatitis C virus.
In data set [15] the test system is HCV life cycle. It counts as cell-based, Hepatitis C virus. Conditions: designated from HCVsc, HCVpp and HCV replicon inhibition (>50% = significant).
Data set [16] is described as follows: Rat liver microsomal stability. It counts as in vitro ADME. Particulars: for Microsomal t1/2: rat liver microsomes, 37°C, NADPH. (Microsomes from liver hold many membrane-bound enzymes, among them those of drug oxidation.)
A short description of data set [17]: Permeability. It counts as physicochemical.
A short description of data set [18]: Aqueous solubility. It counts as physicochemical.
Data set [19] relates to HCV-Cre in Huh7.5.1LoxPGluc cells. The data set is described as follows: HCV-Cre/LoxPGluc cell-based HCV infection qHTS assay. More on the design: species or system Hepatitis C virus. Particulars: primary screen, luciferase 48 h. Summed up:
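Huh7.5.1LoxPGluc cells carry a Cre-activated Gaussia luciferase and are kept in DMEM with 10% FBS at 37 °C and 5% CO2. Cells (750/well) were plated overnight, then given test compound and HCV-Cre at ~0.05 m.o.i. Five plates were run: DMSO plus 0.34, 1.7, 8.5 and 42 μM. Luciferase was read at 48 h. Responses were normalized to 10 μM cyclosporin A (100%) and DMSO (0%), and EC50 was fitted by nonlinear regression.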

On to `CCN1CCN(c2ccc(NC(=O)c3cccc(OCc4ccccc4)c3)cc2)CC1` [B5], for which the “activity against D1 dopamine receptor” value in data set [1] is recorded as “showed activities”. The “activity against human M1 muscarinic receptor” value in data set [2] is listed as “showed activities”.

Consider `COC(=O)C1=C(c2ccc(-c3ccccc3)c(F)c2)C[C@@H]2CC[C@H]1N2C(=O)NCc1cccc2ccccc12` [D1], for which the “inhibitory activity of human tyrosyl-DNA phosphodiesterase 1” value in [3] was “showed inhibitory activity”.

Consider `N#C/C(=C\Nc1ccc2cn[nH]c2c1)c1nc(-c2ccccc2)cs1` [D2], for which the “inhibitory activity of human tyrosyl-DNA phosphodiesterase 1” value in data set [3] is “showed inhibitory activity”.

Take `Cn1c(=O)c2c(nc(SCC(=O)NCc3ccc4c(c3)OCO4)n2Cc2ccc(Cl)cc2)n(C)c1=O` [D3]: the “inhibition of DNA polymerase ETA” value in [4] is “inhibitor”. Also, the “inhibition of assembly of the perinucleolar compartement” value in [5] is “inhibited the assembly”.

`CCNC(=S)/N=C(\N)Nc1nc(C)c2cc(C)ccc2n1` [D4]: the “activation of 5′UTR stem-loop driven prion protein mRNA translation” value in data set [6] is on record as “activators”. Moreover, the “targeting pos-1 binding to mex-3-RNA” value in data set [7] was “targets”. Moreover, the “modulation of miRNAs” value in data set [8] is “potent modulators”.

For the compound `Cc1c(NC(=O)c2cc3c(s2)-c2ccccc2OC3)cccc1[N+](=O)[O-]` [D5], in data set [3] (PubChem / in-house qHTS cross-activity, AID not given), the “inhibitory activity against human TDP1” value is “showed inhibitory activities”. In [9], the “inhibition of HIV” value is recorded as “inhibitor”. Besides, the “inhibition of RSV” value in data set [10] is reported as “inhibitor”. In addition, the “inhibitory activity against ELG1-dependent DNA repair” value in [11] is recorded as “showed inhibitory activities”.

For `Cc1ccc(C)c2nc(SCC(=O)N3CCCc4ccccc43)c(C#N)cc12` [D7], the “higher potency at part-2 compared to part-1” value in [12] is given as 10–50 fold.

Regarding `N=c1c(C(=O)NCc2ccc3c(c2)OCO3)cc2c(=O)n3ccccc3nc2n1Cc1cccnc1` [MLS000040412-01], the “inhibition in HCVsc assay” value in data set [13] was “significant inhibition”. For the same compound, the “inhibition in HCVpp assay” value in data set [14] is recorded as “less than 50%”. Also, the Life cycle stage entry in data set [15] is “entry inhibitors”.

Take `CCN1CCN(CCCOc2ccc(-c3ccccc3)cc2)CC1` [MLS000049859-01]: in data set [16], the “Microsomal t1/2” value was found to be 7.9 m and the “half-life (t1/2) in rat microsomes” value is 7.9 min. This compound also returned a Permeability in data set [17] of over 2183.0 ×10⁻⁶ cm/s. For the same compound, in [15], the Life cycle stage entry is given as “Entry”. The Solubility in data set [18] was over 48.0 µg/mL.

Consider `CCCCCn1c(=O)[nH]c2cc(C(=O)NCCCN3CCCCC3)ccc2c1=O` [MLS000086763-01], for which, in [19], the negative logarithm of the EC50 (pEC50) was 5.00.

As to `O=C(NCCCN1CCCCC1)c1ccc2c(=O)n(CCc3ccccc3)c(=O)[nH]c2c1` [MLS000086784-01], in data set [19], the pEC50 is 5.20.

`Cc1ccccc1-c1nc(CN2CCC(C(=O)NCc3cccnc3)CC2)c(C)o1` [MLS000095186-01] showed a pEC50 in data set [19] of 5.30.

On to `Cc1ccccc1-c1nc(CN2CCC(C(=O)NCC3CCCO3)CC2)c(C)o1` (centres unmarked) [MLS000095190-01], for which the pEC50 in data set [19] is under 4.00.

In data set [19], `Cc1ccccc1-c1nc(CN2CCC(C(=O)NCCC3=CCCCC3)CC2)c(C)o1` [MLS000095191-01] had a pEC50 of 5.20.

Compound `Cc1ccccc1-c1nc(CN2CCC(C(=O)NCCCN3CCCC3)CC2)c(C)o1` [MLS000095192-01] gave a pEC50 in data set [19] of 4.85.

In [19], `Cc1oc(-c2ccc(Cl)cc2)nc1CN1CCCC(C(=O)NCCCN2CCCC2=O)C1` (centres unmarked) [MLS000117605-01] gave a pEC50 of 4.95. This pEC50 and that of the compound before are within 0.2 log units of each other.

In [19], `CCCCCn1c(=O)[nH]c2cc(C(=O)NC3CCN(Cc4ccccc4)CC3)ccc2c1=O` [MLS000519908-01] had a pEC50 of under 4.00.

In turn, `CC1CCN(CCCNC(=O)c2ccc3c(=O)n(CCc4ccccc4)c(=O)[nH]c3c2)CC1` [MLS000519916-01] had a pEC50 in data set [19] of 5.05.

As to `CC1CCCCN1CCCNC(=O)c1ccc2c(=O)n(CCc3ccccc3)c(=O)[nH]c2c1` (centres unmarked) [MLS000519917-01], the pEC50 in data set [19] is 5.40.

For the compound `COc1ccc(CN2CCC(N(CCc3ccccc3)Cc3ccccc3)CC2)c(OC)c1.O=C(O)C(=O)O` [MLS000662842-01], in data set [16], the “Microsomal t1/2” value was found to be 2.3 m and the “half-life (t1/2) in rat microsomes” value is reported as 2.3 min. Also, in data set [15], the Life cycle stage entry is recorded as “Assembly/secretion”. Moreover, the Solubility in data set [18] worked out at 49.3 µg/mL.

Consider `O=C(Nc1ccc(S(=O)(=O)Nc2ccccc2)cc1)c1ccc(CN2CCOCC2)cc1` [MLS000714550], for which the “inhibition of HCV core-positive cells, part-1 versus part-2” value in [12] (compounds 1:3 dilutions from 30 μM, 48 h per part) is “decreased similarly in both parts”.

Regarding `Cc1cc(SCC(=O)c2ccccc2)n2ncc(-c3ccccc3)c2n1` [MLS000763045-01], in data set [12], the “higher potency at part-2 compared to part-1” value is given as 10–50 fold.

Take `CCCCCn1c(=O)[nH]c2cc(C(=O)NCCCN3CCC(C)CC3)ccc2c1=O` [MLS000876570-01]: in data set [16], the “Microsomal t1/2” value is reported as over 30.0 m and the “half-life (t1/2) in rat microsomes” value is “greater than 30 min”. Also, the Permeability in [17] is under 30.9 ×10⁻⁶ cm/s. Also, the Life cycle stage result in data set [15] is “Entry”. The compound further gave a Solubility in data set [18] of over 59.0 µg/mL. This compound gave a pEC50 in data set [19] of 5.35.

The compound `Cc1ccccc1-c1nc(CN2CCC(C(=O)NCCCN3CC(C)CC(C)C3)CC2)c(C)o1` (centres unmarked) [MLS000877128-01] yielded a Permeability in data set [17] of 489.1 ×10⁻⁶ cm/s. Further, the Life cycle stage result in data set [15] is recorded as “Entry”. Besides, the Solubility in data set [18] stood at 53.9 µg/mL (≈ 115 µM). Further, the negative logarithm of the EC50 (pEC50) in [19] was 5.90.

`Cc1oc(-c2ccc(Cl)cc2)nc1CN1CCC(C(=O)NCCCN2CCCC2=O)CC1` [MLS000878431-01] had a pEC50 in data set [19] of 4.65.

For the compound `CCOC(=O)c1cc2c(=O)n3ccccc3nc2n(CCCOC)c1=NC(=O)C(C)(C)C` [MLS000879011-01], the Life cycle stage entry in data set [15] was “entry inhibitors”.

Consider `Cc1ccccc1-c1nc(CN2CCC(C(=O)NCCN3CCOCC3)CC2)c(C)o1` [MLS000913230-01], for which the pEC50 in [19] is under 4.00.

`CCC1CCCCN1CCCNC(=O)C1CCN(Cc2nc(-c3ccc(Cl)cc3)oc2C)CC1` (centres unmarked) [MLS000913279-01]: the pEC50 in [19] was 5.85.

For the compound `CCCCCn1c(=O)[nH]c2cc(C(=O)NCCCN3CCCCC3CC)ccc2c1=O` (centres unmarked) [MLS000948303-01], the pEC50 in data set [19] is 5.15.

In the case of `CCC1CCCCN1CCCNC(=O)c1ccc2c(=O)n(CCOC)c(=O)[nH]c2c1` (centres unmarked) [MLS000948314-01], the pEC50 in [19] was under 4.00.

For the compound `CCCCCn1c(=O)[nH]c2cc(C(=O)NCCN3CCCCC3C)ccc2c1=O` (centres unmarked) [MLS000948325-01], in data set [19], the pEC50 was 4.65.

As for `COc1ccc(CCNC(=O)c2cc3c(=O)n4ccccc4nc3n(C3CCCCC3)c2=N)cc1` [MLS001139315-01], the Life cycle stage entry in [15] is reported as “entry inhibitors”.

`COc1ccc(CCNC(=O)c2cc3c(=O)n4ccccc4nc3n(CCCN3CCOCC3)c2=N)cc1` [MLS001139388-01]: the Life cycle stage entry in [15] was “entry inhibitors”.

For the compound `CC(NC(=O)c1cc2c(=O)n3ccccc3nc2n(CC2CCCO2)c1=N)c1ccccc1` (centres unmarked) [MLS001217747-01], in data set [13], the “inhibition in HCVsc assay” value is recorded as “significant inhibition”. The Life cycle stage result in [15] was “entry inhibitors”.
